Rev-RRE block – HIV Rev-RRE protein-RNA interaction inhibition. P05866. Rev peptide-RRE RNA binding, FRET. inhibition, % at 8 µM. 97,000 tested, 0.79% active. AID 704;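 active = inhibition above the screen-wide mean plus 3 SD, cut at about 35% in these data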;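 also: 0% = median DMSO wells and 100% = median Neomycin B control wells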
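assay system = Cy5-tagged RRE RNA duplex with fluorescein-tagged Rev peptide | incubation = 5 + 15 min at 25 °C | also added = labelled Rev peptide | measure = % inhibition of FRET ratio versus controls | benchmarks = DMSO wells as 0% and neomycin B wells as 100% inhibition | measured by = FRET fluorescence readout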
Plk1 PBD FP – Plk1 (human) PBD binding inhibition; P53350; Plk1 PBD phosphopeptide binding, fluorescence polarization; AID 693; inhibition, %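 (tested at about 20 µM)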; 97,000 tested, 0.13% active; in the data active = inhibition above about 34%, passing the limit was not always enough
LYP inh 2 – LYP (human) phosphatase inhibition; recombinant LYP catalytic domain, DiFMUP fluorescence; inhibition, % at 2 µM; 96,000 tested, 0.21% active; AID 640;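 active = inhibition at 2 µM at or above a set limit, the screen mean plus 3 SD, cut at about 24% in these data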;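 also: 0% = DMSO with enzyme and 100% = enzyme fully blocked by orthovanadate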
Target sequence (Q9Y2R2 whole entry, looked up, the tested form may be a part): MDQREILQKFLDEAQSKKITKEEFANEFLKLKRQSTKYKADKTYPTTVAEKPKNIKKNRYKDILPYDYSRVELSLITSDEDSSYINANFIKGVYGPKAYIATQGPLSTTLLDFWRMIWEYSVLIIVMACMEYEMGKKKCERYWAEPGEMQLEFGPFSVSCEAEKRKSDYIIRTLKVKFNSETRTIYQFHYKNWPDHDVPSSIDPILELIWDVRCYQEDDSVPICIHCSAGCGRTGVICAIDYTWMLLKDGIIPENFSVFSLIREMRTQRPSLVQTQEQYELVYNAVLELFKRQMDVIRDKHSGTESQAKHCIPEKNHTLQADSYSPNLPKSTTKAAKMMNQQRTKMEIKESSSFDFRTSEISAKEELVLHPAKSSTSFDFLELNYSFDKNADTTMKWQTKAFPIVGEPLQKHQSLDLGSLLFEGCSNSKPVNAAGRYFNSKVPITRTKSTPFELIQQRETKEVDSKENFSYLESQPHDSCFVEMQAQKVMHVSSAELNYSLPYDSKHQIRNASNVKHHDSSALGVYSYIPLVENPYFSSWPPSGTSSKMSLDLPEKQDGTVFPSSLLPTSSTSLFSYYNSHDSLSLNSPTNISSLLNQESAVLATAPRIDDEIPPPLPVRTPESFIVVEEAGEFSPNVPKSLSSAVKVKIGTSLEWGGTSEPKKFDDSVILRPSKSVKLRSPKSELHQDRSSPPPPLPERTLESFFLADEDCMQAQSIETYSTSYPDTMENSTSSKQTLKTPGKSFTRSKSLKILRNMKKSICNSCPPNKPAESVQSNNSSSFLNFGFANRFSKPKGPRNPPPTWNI
PTPN22 act – increases human PTPN22 phosphatase activity; 96,000 tested, 0.11% active; recombinant LYP, DiFMUP fluorescence; 0 = plate median, 100 = signal doubled; Q9Y2R2; activation, % at 2 µM;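 active = activation at 2 µM above a set limit, the mean plus 5 SD, cut at about 37% in these data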
hDAT+cocaine – modulates human dopamine transporter uptake under cocaine; B-score at 10 µM; Q01959; LLC-PK1 hDAT cells, [14C]-dopamine uptake with cocaine IC80; actives deviate in either direction; 110,000 tested, 1.3% active;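 active = Z score or B-score, a plate-position-corrected score, falls beyond the plate's 99.7% confidence bounds, in either direction; inactive = both scores lie inside the 99.7% bounds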;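 also: scored against the spread of the other compound wells on the same plate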
PLK1 inh – blocks human PLK1 kinase activity; P53350; recombinant PLK1 kinase, TR-FRET peptide phosphorylation; inhibition, % at 10 µM; 97,000 tested, 0.53% active; AID 619;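 active = inhibition of 50% or more in the single-concentration screen; inactive = inhibition below 50%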;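 also: 0% = DMSO max control and 100% = H-89 dihydrochloride min control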
Active calls of the source: *; / = not tested or not shown; [ ] = remark or other dose. Sampled rows, rich in hits. Any-hit rate of the full collection: about 2.7%.

SMILES | Rev-RRE block | Plk1 PBD FP | LYP inh 2 | PTPN22 act | hDAT+cocaine | PLK1 inh
CC(=O)c1c(C)nc2ccc(Cl)cn12 | 8.8 | 14.7 | 13.7 | -12.9 | 0.572 | -2.4
CCC(C(=O)NCc1ccco1)N(C(=O)CNS(=O)(=O)c1ccccc1)C1CCCCC1 (stereo not given) | 0.1 | -15.2 | 2.5 | -1.6 | 4.49* | -9.8
COc1ccc(CCNC(=O)c2cc3sc(Cl)cc3n2C)cc1OC | 14.9 | 1.5 | -2.0 | 1.0 | 2.29* | -7.9
CC(C)(C)C(=O)Nc1ccnc(-c2cccnc2)n1 | 1.7 | 10.2 | -2.0 | 6.2 | 0.98 | -12.7
COc1cc(NS(=O)(=O)c2ccc3c(c2)n(C)c(=O)n3C)cc(OC)c1 | 0.0 | -9.6 | 8.1 | -9.1 | -0.0427 | -9.1
COc1cc([N+](=O)[O-])cc(CN2CCCCC2)c1O | 0.1 | -12.2 | -4.0 | 7.6 | -1.22* | -15.7
Cc1[nH]nc2c1C(c1ccsc1C)C(C#N)=C(N)O2 (stereo not given) | 5.8 | 9.9 | 3.5 | -2.9 | -1.19 | 61.5*
COc1ccc(CCNC(=O)c2ccc(CNS(=O)(=O)c3cc(C)ccc3C)cc2)cc1OC | 7.2 | -22.4 | 0.1 | 0.5 | 0.00372 | -6.5
CCOC(=O)c1ccc(Nc2ncnc3nc[nH]c23)cc1 | 5.2 | -37.6 | 10.0 | -12.3 | -0.0904 | 67.9*
Cc1nn(C)c(C)c1S(=O)(=O)N1CCC(C(=O)NC2CCCCCC2)CC1 | / | / | / | / | -2.65* | /
O=C(c1ccc(CS(=O)(=O)c2ccc(Br)cc2)o1)N1CCCCCC1 | 7.0 | 2.7 | -3.1 | 0.8 | 1.33 | -17.9
Cc1nc2sc(C(c3ccccc3)N3CCN(c4ccccc4F)CC3)c(O)n2n1 (stereo not given) | 7.8 | -5.7 | -3.4 | 0.3 | -0.626 | -7.0
CCCOc1ccc(N2CC(C(=O)NC(C)C)CC2=O)cc1 (stereo not given) | 5.7 | -3.0 | -4.4 | 4.5 | 0.274 | -4.0
Cn1c(C(=O)NCCN2CCCCCC2)cc2c(=O)n(C)c3ccccc3c21 | 4.0 | -4.5 | -3.8 | 3.3 | -0.0686 | -2.8
Cc1c(C(=O)OC(C)CCN(C)C)oc2ccccc12 (stereo not given) | 141.3*[fluorescence artefact?] | 36.3 | -4.4 | 1.7 | -0.468 | -18.6
COc1cc2cc(CN(C(=O)Nc3ccccc3)C3CCCC3)c(=O)[nH]c2cc1OC | 7.8 | 7.1 | -1.2 | -1.3 | 3.29* | -6.4
O=[N+]([O-])c1ccc(N/N=C/c2c[nH]c3ccccc23)cc1 | 58.4*[fluorescence artefact?] | 8.1 | -0.2 | 5.1 | -0.505 | -13.0
CCOc1ccc(CN(C(=O)c2ccco2)C2CCS(=O)(=O)C2)cc1 (stereo not given) | 0.7 | 3.5 | -6.1 | 4.8 | 0.00712 | -0.8
N#CC1=C(N)Oc2n[nH]c(-c3ccc(F)cc3)c2C1c1ccncc1 (stereo not given) | / | / | / | / | -2.31 | /
Cc1ccc(/C=N/n2nnnc2N)cc1[N+](=O)[O-] | 8.0 | -0.8 | 9.5 | -5.6 | -8.87* | -8.6
COc1ccc(NC(=O)CN2C(=O)C(C)Oc3ccccc32)cc1 (stereo not given) | -1.5 | 3.6 | -11.2 | 7.7 | -0.518 | -6.6
O=C(c1ccco1)N1CCN(S(=O)(=O)c2ccc3c(c2)CCN3C(=O)C2CC2)CC1 | 7.0 | -20.0 | 0.9 | -3.3 | -1.48 | -3.7
COc1ccc(C[C@H]2CN3C(=NC[C@@H]3C(C)C)N2CCNC(=O)c2ccc(C)c(Br)c2)cc1 | / | / | / | / | -3.15* | /
COc1ccccc1NC(=O)CC1C(=O)Nc2c1c(=O)n(C)c(=O)n2C (stereo not given) | 4.0 | -1.4 | -10.3 | 9.3 | -0.0722 | -7.1
Cn1ccnc1SCC(=O)Nc1cccc(O)c1 | 6.5 | -14.5 | -3.1 | 4.1 | -1.19 | -8.6
SMILES | Rev-RRE block | Plk1 PBD FP | LYP inh 2 | PTPN22 act | hDAT+cocaine | PLK1 inh
COc1ccc(C2C=C(c3ccc(C)c(C)c3)Nc3ncnn32)c(OC)c1OC (stereo not given) | 9.3 | -4.0 | / | / | 1.81 | 67.4*
Cc1nn(C)c(C)c1S(=O)(=O)N1CCC(C(=O)NC2CCCCC2)CC1 | -4.8 | -2.2 | 9.8 | -9.2 | -0.0176 | -11.4
O=C(O)C(Cc1ccccc1)N1C(=O)/C(=C/c2cccc3ccccc23)SC1=S (stereo not given) | 3.4 | 5.3 | 11.7 | -8.2 | -2.7* | -13.8
CC(C)C[C@H](NC(=O)c1[nH]cnc1C(=O)Nc1ccccc1)C(=O)OC(C)(C)C | / | / | / | / | 1.95 | /
O=C(Nc1ccccc1)C1=C[C@@H](c2ccc3c(c2)OCO3)C[C@@H](OCCCCO)O1 | / | / | / | / | 0.252 | /
OCC[C@@H]1C[C@@H](O)[C@H](O)[C@@]2(CCCCO2)O1 | / | / | / | / | 0.576 | /
COc1ccc(NC(=O)c2ccccc2NC(=O)C2CCCO2)cc1 (stereo not given) | 2.4 | 4.4 | -4.7 | 1.4 | -9.04* | -8.3
CC(=O)Nc1ccc(N2CCCCC2)c(C(=O)Nc2cccc(C)c2)c1 | 9.6 | -10.6 | 8.3 | -6.3 | 1.82 | -11.2
CC1(c2nnc(-c3ccncc3)o2)CC(c2ccc(F)cc2)=NO1 (stereo not given) | / | / | / | / | -2.33* | /
C[C@]12CCC[C@H](O1)c1c(cc3c(c1O)C(=O)c1c(O)cc(O)cc1C3=O)O2 | / | / | / | / | -0.722 | /
CCOc1ccc(OCC)c(NC(=O)CN2CCC(NC(=O)c3cccc(F)c3)CC2)c1 | / | / | / | / | 3.27* | /
COc1cc2c(cc1OC)C1=C(C#N)CC/C(=N\S(=O)(=O)c3ccccc3)N1CC2 | 7.5 | -13.1 | / | / | -0.449 | 61.4*
O=C(NCc1cccc(Br)c1)C1CC2Cn3c(nc4ccccc43)C2N1c1ccccc1 (stereo not given) | / | / | / | / | -0.965 | /
CC1C/C(=N\NC(=S)NC(C)C)CC(C)(C)C1 (stereo not given) | -1.9 | -12.0 | 3.9 | -1.5 | -0.00176 | -8.3
CC(=O)C1=C(C)Nc2ncnn2C1c1cccc(OCc2ccccc2)c1 (stereo not given) | 5.5 | -7.8 | -5.7 | 3.9 | -1.14 | 50.7*
Cc1ccc(-c2nnc(COc3cccc(-n4cnnn4)c3)o2)cc1 | 2.5 | 17.0 | -5.0 | 2.7 | -10.6* | 5.4
COc1ccc(NC(=O)CN2C(=O)C(C)Oc3ccccc32)c(OC)c1 (stereo not given) | 8.7 | -1.0 | 3.8 | -5.9 | 2.28* | -7.3
O=C(OCC(=O)N1CCN(C(=O)c2ccco2)CC1)c1cc(-c2ccccc2)nc2ccccc12 | 7.2 | -11.4 | 7.9 | -8.5 | 1.13 | -18.0
O=CN/C=C/c1cc(O)ccc1O | / | / | / | / | -0.558 | /
O=C(Cc1ccccc1)Nc1c2c(nn1-c1cccc(Cl)c1)CS(=O)(=O)C2 | 1.9 | 4.9 | -19.6 | 17.4 | 0.0664 | 65.6*
CCOC(=O)c1c(NC(=S)Nc2ccccc2)sc2c1CCN(CCc1ccccc1)C2 | 124.0*[fluorescence artefact?] | -68.8 | 9.5 | -7.6 | / | -15.6
O=C(CCSc1ccc(Cl)cc1)NC12CC3CC(CC(C3)C1)C2 | 16.5 | -19.9 | 0.7 | -0.9 | 1.57 | -10.8
